This is an account of results in article PMC11871924 (International Journal of Nanomedicine, 2025).

In data set [1] the test system is H22 orthotopic liver tumors. The data set can be described thus: Mouse orthotopic H22 hepatocellular carcinoma model. Type of data set: in vivo, BALB/c mice. The method, boiled down:
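Female BALB/c mice (6–8 weeks) received 106 log-phase H22 cells in matrix gel, injected into an exteriorised liver lobe via abdominal incision. At ~50 mm3 tumours, groups (n=5) received i.v. PBS (100 μL), 100 μL nanoparticles daily for 6 days, or oxaliplatin 5 mg/kg every two days ×3. Growth was imaged by IVIS after i.p. D-luciferin (200 μL, 15 mg/mL) on days 5, 10, 15. Body weight was recorded.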

The subject of data set [2] is VX2 orthotopic liver tumors. Put plainly: Rabbit VX2 orthotopic liver tumor model, DSA-guided arterial infusion, PET/CT. Type of data set: in vivo, New Zealand White rabbits. The note with it: n=4, mean ± s.d. The method, boiled down:
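New Zealand White rabbits (4 months, n=4/group) had 1 mm3 VX2 tumour blocks implanted in the left liver lobe under ultrasound, followed by i.m. penicillin for 3 days and CT sizing. DSA-guided hepatic arterial infusion delivered PBS, oxaliplatin or test nanoparticles (5 mg/kg), doses converted by body surface area. Tumour SUV was measured by PET/CT before and 7 days after infusion.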

For a further data set, the target named is BSA (Bos taurus, UniProt P02769). Format: binding, bovine. To be noted: 2–10 μM quencher, BSA 2 μM. Put shortly: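 BSA (2 μM) titrated with test compound at 0, 2, 4, 6, 8, 10 μM (0–20 μM for one reagent). Site competition used phenylbutazone, ibuprofen or digitoxin (2 μM final) added before the test compound. Steady-state BSA fluorescence was measured without and with quencher. Kq, Kb and n were calculated from the quenching formulas, taking biomolecule average lifetime as 10−8 s.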
Chain of BSA (P02769 25-607): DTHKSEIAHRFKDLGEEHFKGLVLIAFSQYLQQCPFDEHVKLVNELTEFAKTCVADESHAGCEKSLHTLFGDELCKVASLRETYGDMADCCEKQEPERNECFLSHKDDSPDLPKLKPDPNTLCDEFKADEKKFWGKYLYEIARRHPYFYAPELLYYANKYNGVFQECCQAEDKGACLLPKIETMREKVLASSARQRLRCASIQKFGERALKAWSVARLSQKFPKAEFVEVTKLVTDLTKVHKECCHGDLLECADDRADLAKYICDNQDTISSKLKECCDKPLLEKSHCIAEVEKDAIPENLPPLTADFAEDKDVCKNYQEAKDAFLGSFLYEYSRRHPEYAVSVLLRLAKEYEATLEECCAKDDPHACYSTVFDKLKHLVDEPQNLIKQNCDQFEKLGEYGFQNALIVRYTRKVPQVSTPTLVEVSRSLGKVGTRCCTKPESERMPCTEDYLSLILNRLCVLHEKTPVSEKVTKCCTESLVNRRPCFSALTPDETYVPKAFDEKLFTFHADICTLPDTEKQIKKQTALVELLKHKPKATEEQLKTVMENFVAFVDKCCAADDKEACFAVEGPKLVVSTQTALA

With `O=C1[O][Pt]2([NH][C@@H]3CCCC[C@H]3[NH]2)[O]C1=O` [oxaliplatin], in data set [1] (decrease from the initial 20 g, oxaliplatin 5 mg/kg i.v. every two days ×3), the “Body weight of some mice during treatment” value amounted to 13 g. For the same molecule, the “Effect on orthotopic tumors (in vivo imaging)” value in data set [1] (mouse orthotopic H22 model, i.v., n=5) is “effectively inhibited”. In data set [2], the “Tumor standardized uptake value (SUV) before treatment” value worked out at 5.44±0.43.
On to Ir(ppy)2-diimi dazole [Ir-diim], for which the “Quenching of BSA Trp-214 fluorescence emission” value on BSA was “could quench”.
